{"source": "ChEMBL document CHEMBL1131637", "about": "“Novel and selective 5-HT2C/2B receptor antagonists as potential anxiolytic agents: synthesis, quantitative structure-activity relationships, and molecular modeling of substituted 1-(3-pyridylcarbamoyl)indolines” (J Med Chem, 1998)", "key": {"[1]": {"tested_on": "Rattus norvegicus", "experiment": "Percentage change punished lever presses from mean score on 6-8 rats at 5 mg/kg po1h pretest", "assay_type": "functional", "summary_of_the_method": "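Geller–Seifter conflict test in trained rats, groups of 6–8, oral dosing. Lever pressing for food reward on a multiple schedule: five 3-min VI30 components alternating with five 3-min light-signalled FR5 components, where reward came with footshock (15 ms pulses at 200 ms intervals for 1 s). Punished presses compared with each of 2 preceding vehicle-treated test days by two-way ANOVA of square-root-transformed data.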"}, "[2]": {"tested_on": "Rattus norvegicus", "experiment": "Percentage change unpunished lever presses from mean score on 6-8 rats at 5 mg/kg po1h pretest", "assay_type": "functional"}}, "data": [{"compound": "CN1C(=O)CN=C(c2ccccc2)c2cc(Cl)ccc21", "note": "[DIAZEPAM]", "values": [{"measurement": "Change", "setting": "[1]", "result": 70, "unit": "%"}, {"measurement": "Change", "setting": "[2]", "result": -19, "unit": "%"}]}]}
